The list is not random: actives were taken first. Their share in the collection is about 1.3%.
RAD54 inh = blocks human RAD54 Holliday junction branch migration | Q92698 | FAM/BHQ fluorescence | inhibition, % at 10.4 µM | 360,000 compounds, 0.14% hits;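 active means mean normalized replicate activity at least 40 and at least half of replicates scoring 40 or more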;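 further: 0% = median of neutral control wells and 100% = median of positive control wells; inhibitors cause a drop in the FAM fluorescence signal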
RAD52 anneal inh = inhibitors of human RAD52 DNA annealing; inhibition, % at 18.7 µM; 360,000 compounds, 0.46% hits; recombinant RAD52 DNA annealing, FRET fluorescence; AID 651710; P43351;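 active means every replicate showing at least 50% inhibition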
Target sequence (P43351 whole entry, looked up): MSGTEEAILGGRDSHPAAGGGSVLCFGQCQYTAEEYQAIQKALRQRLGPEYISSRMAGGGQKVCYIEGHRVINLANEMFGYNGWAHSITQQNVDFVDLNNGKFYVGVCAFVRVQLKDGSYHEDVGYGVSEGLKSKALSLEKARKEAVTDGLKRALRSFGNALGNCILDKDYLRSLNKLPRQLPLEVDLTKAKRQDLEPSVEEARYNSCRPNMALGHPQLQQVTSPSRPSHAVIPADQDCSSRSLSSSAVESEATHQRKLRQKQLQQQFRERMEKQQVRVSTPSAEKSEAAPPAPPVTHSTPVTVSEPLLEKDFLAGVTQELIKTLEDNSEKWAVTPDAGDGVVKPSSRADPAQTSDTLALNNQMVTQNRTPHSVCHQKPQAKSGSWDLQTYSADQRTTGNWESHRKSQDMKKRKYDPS
PAX8 reporter = lowers PAX8-driven luciferase in RMG-I cells | inhibition, % at 12.6 µM | RMG-I TPO-luciferase reporter, SteadyGlo, 24 h | 360,000 compounds, 1.2% hits | AID 652154;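 active means mean replicate inhibition at least 60% with every replicate also reaching 60%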;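 further: luciferase light reporting Pax8 driven TPO promoter activity; plate controls were median of neutral control wells for no effect and mitoxantrone controls for full effect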
FN deposition inh = fibronectin deposition inhibition | AH1F fibroblasts, Alexa488-fibronectin deposition fluorescence, overnight | inhibition, % at 12.6 µM | 350,000 compounds, 0.086% hits | AID 743247;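 active means mean inhibition across replicates of 30% or more, regardless of how many single replicates reach that level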;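 further: positive control wells lacked labelled fibronectin entirely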
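Material – AH1F fibroblast monolayer, labelled fibronectin deposition · Reagent – labelled fibronectin 24 nM · Timing – 1 h adhesion, overnight exposure · Measured by – fluorescence at 485 nm excitation, 525 nm emission · Read-out – inhibition of fibronectin deposition signal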
* marks the source's active call; other numbers are inactive results; nt = no result given.

SMILES	RAD54 inh	RAD52 anneal inh	PAX8 reporter	FN deposition inh
COc1ccc(CN(C)C[C@@H]2OCCCC[C@H](C)Oc3ccc(NS(=O)(=O)c4ccc(F)cc4)cc3C(=O)N([C@H](C)CO)C[C@@H]2C)cc1	-2	53*	-2	4
COc1ccccc1NC(=O)N1CCCCN2[C@@H](CO)[C@H](c3ccc(C#Cc4ccccc4)cc3)[C@@H]2C1	4	-16	-5	nt
COc1cccc(C(=O)Nc2ccc3c(c2)C(=O)N(C)C[C@@H](OC)[C@H](C)CN(CCc2ccccc2)[C@H](C)CO3)c1	4	18	71*	9
CCSc1nc2ccccc2n1C(=O)/C=C/c1ccc(OC)c(OC)c1	11	nt	64*	3
Cc1cc(C(=O)N/N=C/c2cccs2)no1	4	-2	-9	-1
Cc1ccc(OCc2ccc(C(=O)Nc3ccc(S(N)(=O)=O)cc3)o2)cc1	10	4	-1	3
OC(c1cc(C(F)(F)F)nc2c(C(F)(F)F)cccc12)C1CCCCN1 (centres undefined)	3	14	22	-6
O=C(C[n+]1cc(-c2ccccc2)n2c1CCC2)N1c2ccccc2Sc2ccccc21	12	nt	57	12
COc1cc(/C=N/NC(=O)c2ccc(-n3cccc3)cc2)ccc1O	nt	nt	72*	1
CCCCc1c(-c2ccccc2OC)ncn1Cc1ccc(C(C)(C)C)cc1	nt	-18	72*	-1
COc1ccccc1NC(=O)N1CCCCN2[C@@H](CO)[C@@H](c3ccc(-c4ccccc4)cc3)[C@@H]2C1	0	50*	5	nt
CC(C)NC(=O)Nc1ccc2c(c1)C(=O)N([C@H](C)CO)C[C@H](C)[C@H](CN(C)C(=O)NC1CCCCC1)O2	-1	9	-6	nt
COc1ccc2c3c([nH]c2c1)[C@@H](CO)N(Cc1cccc(Cl)c1)CC31CN(C)C1	nt	48	nt	nt
COc1ccc(-c2ccc(C(C)=O)cc2)cc1[C@H]1[C@@H]2C=CCC[C@@]2(C)C(=O)N1Cc1ccccc1	4	-14	62*	9
O=C(NNC(=O)c1cccc2ccccc12)c1cccc(F)c1	8	1	87*	1
O=Cc1ccc2ccc3cccnc3c2n1	14	-15	18	7
C[C@@H]1CN([C@H](C)CO)C(=O)c2cc(NS(=O)(=O)c3ccc(Cl)cc3)ccc2O[C@@H](C)CCCCO[C@@H]1CN(C)Cc1ccc(C(F)(F)F)cc1	-5	-34	5	-4
CCCC(=O)N1CCCC1(C)C(=O)NCc1c(F)ccc(C)c1F (centres undefined)	15	-20	-12	nt
Cc1ccc(S(=O)(=O)Nc2ccc3c(c2)C(=O)N([C@@H](C)CO)C[C@@H](C)[C@@H](CN(C)S(=O)(=O)c2ccccc2)OCCCC[C@H](C)O3)cc1	8	-10	3	1
CC(C)CC#Cc1ccc2c(c1)O[C@@H](CN(C)S(=O)(=O)c1ccc(F)cc1)[C@H](C)CN([C@@H](C)CO)S2(=O)=O	0	17	81*	-2
Cc1cc(N2CCN(C)CC2)nc2ccc(NC(=S)NC3CC3)cc12	nt	45	9	2
COc1ccc(C2=Nc3ccccc3N(C(=O)c3ccc(C(F)(F)F)cc3)C2C(=O)Nc2c(C)cccc2C)cc1 (centres undefined)	nt	-36	21	-6
Cc1cc(Cl)n2nc(C)c(-c3ccc(Cl)cc3)c2n1	-10	-12	81*	-4
CC(C)NC(=O)N(C)C[C@@H]1OCCCC[C@H](C)Oc2ccc(NC(=O)Nc3ccc(C(F)(F)F)cc3)cc2C(=O)N([C@@H](C)CO)C[C@@H]1C	-8	-31	69*	0
COc1ccc(N(CC(=O)Nc2cc(Cl)ccc2C)S(=O)(=O)c2c(C)n[nH]c2C)cc1	-6	5	-2	1
SMILES	RAD54 inh	RAD52 anneal inh	PAX8 reporter	FN deposition inh
C[C@@H]1CN([C@@H](C)CO)S(=O)(=O)c2ccc(C#Cc3ccncc3)cc2O[C@@H]1CN(C)C(=O)Nc1ccc2c(c1)OCO2	5	-7	-21	nt
C[C@H](O)C#Cc1ccc2c(c1)O[C@H](CN(C)Cc1ccccc1)[C@@H](C)CN([C@@H](C)CO)S2(=O)=O	1	9	nt	15
COc1ccc2c(c1)c(C(=O)N/N=C/c1cccc(O)c1)c(C)n2C	nt	-24	38	5
COc1ccc(NC(=O)N(C)C[C@@H]2OCCCC[C@@H](C)Oc3ccc(NS(=O)(=O)c4ccccc4)cc3C(=O)N([C@H](C)CO)C[C@@H]2C)cc1	3	85*	-5	6
COc1ccc(/C=N\NC(=O)c2ccc(-c3ccccc3)cc2)c(OC)c1OC	-1	-1	-11	-8
CCN1CCN(CCCNC(=O)c2ccc3c(c2)NC(=O)/C(=C\c2cccc(C)c2)S3)CC1	66*	44	3	11
Cc1cc(N2CCN(c3ccccc3)CC2)nc2ccccc12	4	-3	-12	-4
CN(C)c1ccc2c(c1)[C@H]1C[C@H](CC(=O)NCCN3CCCCC3)O[C@H](CO)[C@H]1O2	38	56*	7	-4
C[C@H](CO)N1C[C@H](C)[C@@H](CN(C)Cc2ccc(-c3ccccc3)cc2)Oc2cc(C#C[C@@H](C)O)ccc2S1(=O)=O	3	-1	74*	nt
CC1CCC(C(C)C)C(OC(=O)COC(=O)c2cccn2C)C1 (centres undefined)	-5	nt	nt	nt
C[C@H]1CN([C@@H](C)CO)S(=O)(=O)c2ccc(C#Cc3cccc(F)c3)cc2O[C@H]1CN(C)C(=O)NC1CCCCC1	0	-2	55	6
Cc1ccc(N2CN(Cc3ccco3)CNC2=S)c(C)c1	nt	-11	61*	5
CC(=C\C(=O)O)/C(=C/c1ccc(C)o1)C(=O)O	11	-35	76*	5
C[C@@H]1CCCCO[C@@H](CN(C)Cc2ccc(Cl)c(Cl)c2)[C@H](C)CN([C@@H](C)CO)C(=O)c2cc(NC(=O)Cc3ccccc3)ccc2O1	-3	-26	87*	nt
COc1ccc(C(=O)Nc2sc3c(c2C(=O)O)CC(C)(C)OC3)cc1	-3	nt	1	3
Cc1cc(=O)n2c3c(c4c(cc13)c(CN(C)C)cc(=O)n4C)OC2	nt	35	104*	10
CCOC(=O)c1c(C)n(C)c2ccc(OCC(O)Cn3c(C)nc4ccccc43)cc12 (centres undefined)	-11	nt	nt	-8
CN1CCN(C(c2ccccn2)c2cc(Cl)c3cccnc3c2O)CC1 (centres undefined)	nt	-19	26	14
N/C(Cc1ccc(Cl)cc1)=N\OC(=O)Cc1ccc([N+](=O)[O-])cc1	5	-10	0	-6
CN(C)c1nc(N)nc(CSc2ncc(Cl)cc2Cl)n1	3	nt	nt	5
C=CCOc1ccccc1CN1CCC(n2nccc2NC(=O)C2CCOC2)CC1 (centres undefined)	-6	2	nt	7
OC1CCCN(C(=S)NCc2ccccc2)C1 (centres undefined)	nt	-4	11	-7
COc1ccc(NC(=O)N2C[C@@H]3N[C@H](C2)[C@@H]3c2ccc(-c3ccc(OC)cc3)cc2)cc1	nt	68*	93*	-3
COc1cccc(/C=N/NC(=O)c2ccc(N3CCCC3=O)cc2)c1	6	-5	96*	7
Cc1cc(C(=O)COC(=O)C2=COCCO2)c(C)n1-c1ccccc1	nt	-20	75*	-23
CCOc1nc(NC2CCCC2)nc(N2CCC(C)CC2)n1	-4	9	12	4

Assay outcomes from PubChem.
